ChEMBL document CHEMBL1133105, “Antimalarial, antitrypanosomal, and antileishmanial activities and cytotoxicity of bis(9-amino-6-chloro-2-methoxyacridines): influence of the linker” (J Med Chem, 2000)

What was measured:
[1] = tested on: Trypanosoma brucei; assay: Percentage of activity against Trypanosoma brucei at 12.5 uM; type: functional
Summary of the method: (§1)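 Bloodstream-form T. brucei in HMI-9 medium, 10 000 parasites/well, exposed to 12.5, 6.25, 3.13 and 1.56 µM drug for 4 days. Read-out is % inhibition of parasite multiplication. Macrophage toxicity judged on mouse primary peritoneal macrophages.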

[2] = tested on: Trypanosoma cruzi; assay: Percentage of activity against Trypanosoma cruzi at 12.5 uM; Toxic upon mouse primary peritoneal macrophages; type: functional, organism-based
Summary of the method: (§2)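 Mouse peritoneal macrophages, 30 000/well, infected after 24 h with about 100 000 T. cruzi trypomastigotes per well plus 2-fold drug dilutions (12.5–1.56 µM). Incubated 4 days at 37 °C, 5% CO2. Methanol-fixed, Giemsa-stained and scored microscopically as % reduction of total parasite load (free trypomastigotes plus intracellular amastigotes) versus untreated controls.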

[3] = tested on: Trypanosoma brucei; assay: Percentage of activity against Trypanosoma brucei at 3.13 uM; type: functional; summary of the method: as §1
[4] = tested on: Trypanosoma brucei; assay: Percentage of activity against Trypanosoma brucei at 6.25 uM; type: functional; summary of the method: as §1
[5] = tested on: Trypanosoma brucei; assay: Percentage of activity against Trypanosoma brucei at 1.56 uM; type: functional; summary of the method: as §1
[6] = tested on: Plasmodium falciparum; assay: Parasite growth inhibition against Plasmodium falciparum K1; type: functional, organism-based
Summary of the method: (§3)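 Asynchronous cultures of each strain on human erythrocytes (0.5% parasitemia, 1% final hematocrit) were exposed to serially diluted drug for 24 h at 37 °C. Then 0.5 µCi [3H]hypoxanthine per well was added for 24 h. Incorporation was compared with a drug-free control on the same plate. IC50 was taken from the concentration-response curve as the mean of several independent experiments. DMSO was at most 0.1%.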

[7] = tested on: Leishmania infantum; assay: Percentage of activity against Leishmania infantum at 1.56 uM; type: functional
Summary of the method: (§4)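 Starch-stimulated mouse peritoneal macrophages, 30 000/well, infected after 24 h with spleen-derived L. infantum amastigotes (10:1) together with 2-fold drug dilutions (12.5–1.56 µM). Incubated 7 days at 37 °C, 5% CO2. Wright-stained slides scored microscopically as % reduction of total parasite load or of infected macrophages. Uninfected treated cultures judged microscopically for macrophage toxicity.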

[8] = tested on: Leishmania infantum; assay: Percentage of activity against Leishmania infantum 6.25 uM; type: functional; summary of the method: as §4
[9] = tested on: Leishmania infantum; assay: Percentage of activity against Leishmania infantum at 3.13 uM; type: functional; summary of the method: as §4
[10] = tested on: Trypanosoma cruzi; assay: Percentage of activity against Trypanosoma cruzi at 6.25 uM Concentration; type: functional; summary of the method: as §2
[11] = tested on: MRC5; assay: Cytotoxicity on MRC-5 cells at 12.5 uM; type: functional; conditions: Homo sapiens
Summary of the method: (§5)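 MRC-5 human diploid embryonic lung cells seeded at 5 000/well, washed after 24 h, then given 2-fold drug dilutions (25, 12.5, 6.25, 3.13 µM) in RPMI + 5% FCS, final DMSO below 0.5%. Incubated 7 days at 37 °C, 5% CO2. MTT colorimetric read-out, scored as % reduction of absorbance at 540 nm versus untreated controls.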

[12] = tested on: Plasmodium falciparum; assay: Parasite growth inhibition against Plasmodium falciparum FCM29; type: functional, organism-based; summary of the method: as §3
[13] = tested on: Trypanosoma cruzi; assay: Percentage of activity against Trypanosoma cruzi at 1.56 uM; type: functional; summary of the method: as §2
[14] = tested on: Plasmodium falciparum; assay: Parasite growth inhibition against Plasmodium falciparum F32A; type: functional, organism-based; summary of the method: as §3
[15] = tested on: Plasmodium falciparum; assay: Growth inhibition of chloroquine-sensitive Plasmodium falciparum 3D7
[16] = tested on: Plasmodium falciparum; assay: Parasite growth inhibition against Plasmodium falciparum W2; type: functional, organism-based; summary of the method: as §3
[17] = tested on: MRC5; assay: Cytotoxicity on MRC-5 cells at 6.25 uM; type: functional; conditions: Homo sapiens; summary of the method: as §5
[18] = tested on: Plasmodium falciparum; assay: Parasite growth inhibition against Plasmodium falciparum GP1; type: functional, organism-based; summary of the method: as §3
[19] = tested on: MRC5; assay: Cytotoxicity on MRC-5 cells at 25 uM; type: functional; conditions: Homo sapiens; summary of the method: as §5
[20] = tested on: Plasmodium falciparum; assay: In vitro sensitivity for Plasmodium falciparum FcB1R; type: functional, organism-based
Summary of the method: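 Asynchronous P. falciparum cultures in human erythrocytes (0.5% parasitemia, 1% haematocrit) exposed to serially diluted drug for 24 h at 37 °C. [3H]hypoxanthine (0.5 µCi/well) then added for a further 24 h. Uptake compared with drug-free controls on the same plate. IC50 taken from the concentration–response curve, averaged over independent experiments. DMSO ≤0.1%.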

[21] = tested on: Trypanosoma cruzi; assay: Percentage of activity against Trypanosoma cruzi at 3.13 uM; type: functional; summary of the method: as §2
[22] = tested on: MRC5; assay: Cytotoxicity on MRC-5 cells at 3.13 uM; type: functional; conditions: Homo sapiens; summary of the method: as §5
[23] = tested on: Leishmania infantum; assay: Percentage of activity against Leishmania infantum at 12.5 uM Concentration; Toxic upon mouse primary peritoneal macrophages; type: functional, organism-based; summary of the method: as §4
[24] = tested on: Plasmodium falciparum; assay: Inhibition of Plasmodium falciparum FCR3
[25] = tested on: Plasmodium falciparum; assay: Inhibition of Plasmodium falciparum F32A
[26] = tested on: Plasmodium falciparum; assay: Inhibition of Plasmodium falciparum W2
[27] = tested on: Plasmodium falciparum; assay: Inhibition of Plasmodium falciparum 3D7
[28] = tested on: Trypanosoma cruzi; assay: In Vitro evaluation for the percentage of activity towards Trypanosoma cruzi at 6.25 uM Concentration; Toxic upon mouse primary peritoneal macrophages; type: functional, organism-based; summary of the method: as §2
[29] = tested on: Leishmania infantum; assay: In Vitro evaluation for the percentage of activity towards Leishmania infantum at 1.56 uM Concentration; Toxic upon mouse primary peritoneal macrophages; type: functional, organism-based; summary of the method: as §4
[30] = tested on: Leishmania infantum; assay: In Vitro evaluation for the percentage of activity towards Leishmania infantum at 3.13 uM Concentration; Toxic upon mouse primary peritoneal macrophages; type: functional, organism-based; summary of the method: as §4
[31] = tested on: Trypanosoma cruzi; assay: In Vitro evaluation for the percentage of activity towards Trypanosoma cruzi at 1.56 uM Concentration; Toxic upon mouse primary peritoneal macrophages; type: functional; summary of the method: as §2
[32] = tested on: Leishmania infantum; assay: Percentage of activity against Leishmania infantum at 6.25 uM; Toxic upon mouse primary peritoneal macrophages; type: functional, organism-based; summary of the method: as §4
[33] = tested on: Trypanosoma cruzi; assay: In Vitro evaluation for the percentage of activity towards Trypanosoma cruzi at 3.13 uM Concentration; Toxic upon mouse primary peritoneal macrophages; type: functional, organism-based; summary of the method: as §2
[34] = tested on: Trypanosoma cruzi; assay: Percentage of activity against Trypanosoma cruzi at 12.5 uM; type: functional; summary of the method: as §2
[35] = tested on: Plasmodium falciparum; assay: Parasite growth inhibition against Plasmodium falciparum FCR3; type: functional, organism-based; summary of the method: as §3
[36] = tested on: Leishmania infantum; assay: In Vitro evaluation for the percentage of activity towards Leishmania infantum at 12.5 uM Concentration; type: functional; summary of the method: as §4
[37] = tested on: MRC5; assay: In Vitro cytotoxicity on MRC-5 cells; type: functional; conditions: Homo sapiens; summary of the method: as §5

Compound	Inhibition of parasite multiplication [1] [%]	Cytotoxicity [2]	Parasite growth inhibition [3] [%]	Inhibition of parasite multiplication [4] [%]	Percent inhibition of parasite multiplication [5] [%]	IC50 [6] [nM]	Antileishmanial activity (% reduction of parasite load) [7] [%]	Antileishmanial activity (% reduction of parasite load) [8] [%]	Percent antileishmanial activity (reduction of parasite load) [9] [%]	Reduction of T. cruzi parasite load [10] [%]	cytotoxicity at 12.5 µM [11] [%]	IC50 [12] [nM]	IC50 [14] [nM]	IC50 [15] [nM]	IC50 [16] [nM]	cytotoxicity at 6.25 µM [17] [%]	IC50 [18] [nM]	cytotoxicity at 25 µM [19] [%]	IC50 [20] [nM]	cytotoxicity at 3.13 µM [22] [%]	further results
COc1ccc2nc3cc(Cl)ccc3c(NCCCN(CCCNc3c4ccc(Cl)cc4nc4ccc(OC)cc34)C(=O)C(C)NC(=O)OC(C)(C)C)c2c1 (centres undefined)	100	Toxic	100	100	100	12	40	95	60	90	100	11	66	22	10	100	35	100	31	0	Parasite load reduction [13]: 0%; Reduction of T. cruzi parasite load [21]: 40%; Cytotoxicity [23]: Toxic
OC(c1cc(C(F)(F)F)nc2c(C(F)(F)F)cccc12)C1CCCCN1 (centres undefined) [MEFLOQUINE]																			6.9		IC50 [24]: 36 nM; IC50 [25]: 62 nM; IC50 [26]: 30 nM; IC50 [27]: 40 nM
COc1ccc2nc3cc(Cl)ccc3c(NCCNCCNc3c4ccc(Cl)cc4nc4ccc(OC)cc34)c2c1	100	Toxic	100	100	100						100					100		100	63	100	Cytotoxicity [28]: Toxic; Cytotoxicity [29]: Toxic; Cytotoxicity [30]: Toxic; Cytotoxicity [31]: Toxic; Cytotoxicity [32]: Toxic; Cytotoxicity [33]: Toxic; Cytotoxicity [23]: Toxic
COc1ccc2nc3cc(Cl)ccc3c(NCCCN3CCN(CCCNc4c5ccc(Cl)cc5nc5ccc(OC)cc45)CC3)c2c1	100		80	90	60	16	0	0	0	0	0	13	8	13	12	0	11	0	17	0	T. cruzi parasite load reduction [34]: 0%; IC50 [35]: 18 nM; Percent inhibition of Leishmania infantum [36]: 0%; Reduction of T. cruzi parasite load [21]: 0%
O=C(Cn1ccnc1[N+](=O)[O-])NCc1ccccc1 [BENZNIDAZOLE]																					CC50 [37]: > 50000 nM
